From ChEMBL document CHEMBL1126670, “Cyclic peptides as selective tachykinin antagonists” (J Med Chem, 1993) come the findings set out here.

Settings in all cases: read-out: pA2 (converted)
Assay [1] addresses T1, Substance-K receptor (Rattus norvegicus, UniProt P16610).
T1 sequence (P16610 whole entry): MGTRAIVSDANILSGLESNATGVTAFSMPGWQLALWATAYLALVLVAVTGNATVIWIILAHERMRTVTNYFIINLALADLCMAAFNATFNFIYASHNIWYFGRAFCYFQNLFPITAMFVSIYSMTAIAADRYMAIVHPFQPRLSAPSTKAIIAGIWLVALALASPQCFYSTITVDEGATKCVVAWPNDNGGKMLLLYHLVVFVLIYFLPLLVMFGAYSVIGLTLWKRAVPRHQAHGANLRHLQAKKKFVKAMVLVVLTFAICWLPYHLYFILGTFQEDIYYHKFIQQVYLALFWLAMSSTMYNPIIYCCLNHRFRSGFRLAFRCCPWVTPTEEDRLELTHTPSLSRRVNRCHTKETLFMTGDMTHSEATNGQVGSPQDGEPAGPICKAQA
Nature of the assay: Inhibition of eledoisin binding to NK-2 receptor in rat vas deferens. In outline:
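Vas deferens from Sprague-Dawley rats (200–300 g), electrically stimulated contractions with supramaximal rectangular bipolar pulses. Eledoisin log dose-response curves; antagonism taken from rightward shift. pA2 by Schild regression over three or more antagonist concentrations, or apparent pA2 from one antagonist concentration via the standard Schild equation assuming unit slope.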

The target in assay [2] is T2, Neuromedin-K receptor (Rattus norvegicus, UniProt P16177).
T2 sequence (P16177 whole entry): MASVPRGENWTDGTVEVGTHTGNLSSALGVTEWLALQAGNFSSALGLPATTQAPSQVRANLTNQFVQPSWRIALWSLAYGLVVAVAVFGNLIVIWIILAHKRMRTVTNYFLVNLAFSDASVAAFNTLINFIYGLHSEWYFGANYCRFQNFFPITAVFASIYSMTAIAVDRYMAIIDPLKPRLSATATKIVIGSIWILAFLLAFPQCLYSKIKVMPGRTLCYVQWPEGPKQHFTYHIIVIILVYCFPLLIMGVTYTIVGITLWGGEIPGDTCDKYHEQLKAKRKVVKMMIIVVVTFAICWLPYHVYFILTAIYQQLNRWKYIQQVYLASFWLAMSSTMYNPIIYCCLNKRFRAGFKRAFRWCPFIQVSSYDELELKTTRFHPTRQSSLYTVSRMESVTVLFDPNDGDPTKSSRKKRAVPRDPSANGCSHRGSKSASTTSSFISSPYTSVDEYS
Put plainly: Tested for antagonist activity toward NK-3 receptor in rat portal vein against the agonist eledoisin (mean +/-, n=4). The format is functional. In outline: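 Rat portal vein longitudinal strips; frequency and amplitude of myogenic contractions recorded. Antagonist activity derived from rightward shift of eledoisin log dose-response curves. pA2 by Schild regression, least squares, three or more antagonist concentrations, or apparent pA2 at a single antagonist concentration assuming unit slope (mean of three or four observations).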

In assay [3] the target is Substance-P receptor (Cavia porcellus, UniProt P30547). Nature of the assay: Tested for antagonist activity toward NK-1 receptor in guinea pig ileum against the agonist eledoisin (mean +/-, n=4). The class given is functional, tissue-based. The procedure, abridged: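 Guinea pig (male Dunkin-Hartley, 300–400 g) small-intestine longitudinal muscle, isometric contraction in Krebs-Henseleit at 37 °C with atropine, mepyramine, methysergide (each 5 μM) and indomethacin (1 μM). Antagonism measured as rightward shift of log dose-response curves to eledoisin. pA2 from Schild regression (least squares, three or more antagonist concentrations, three or more observations each), or apparent pA2 at a single concentration assuming unit slope (mean of 3–4 observations).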

Where a SMILES comes first, the peptide text is derived from it.

Substance-P receptor, sequence (P30547 whole entry): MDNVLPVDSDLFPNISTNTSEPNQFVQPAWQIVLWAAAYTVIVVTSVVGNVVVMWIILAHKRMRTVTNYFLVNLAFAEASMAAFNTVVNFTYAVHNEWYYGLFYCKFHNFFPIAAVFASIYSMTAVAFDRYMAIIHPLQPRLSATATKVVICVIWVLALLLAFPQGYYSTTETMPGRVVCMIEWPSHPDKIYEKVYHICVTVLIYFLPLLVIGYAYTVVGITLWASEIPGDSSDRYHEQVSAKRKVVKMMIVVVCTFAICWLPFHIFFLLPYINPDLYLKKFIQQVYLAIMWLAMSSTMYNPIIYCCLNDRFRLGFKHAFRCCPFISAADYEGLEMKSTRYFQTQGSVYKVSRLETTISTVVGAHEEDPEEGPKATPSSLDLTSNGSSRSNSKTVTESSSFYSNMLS

`CSCC[C@@H]1NC(=O)[C@H](CC(C)C)NC(=O)[C@@H]2CCCN2C(=O)[C@H](Cc2ccccc2)NC(=O)[C@H](Cc2c[nH]c3ccccc23)NC(=O)[C@H](CCC(N)=O)NC1=O`: in assay [1], the Kb was 15.8 µM.

For `CSCC[C@@H]1NC(=O)[C@H](CC(C)C)N2C=C[C@@H](NC(=O)[C@H](Cc3ccccc3)NC(=O)[C@](C)(c3cccc4ccccc34)NC(=O)[C@H](CCC(N)=O)NC1=O)C2=O`, the Kb in assay [1] was 2.51 µM.

As for `CSCC[C@@H]1NC(=O)[C@H](CC(C)C)N2C=C[C@@H](NC(=O)[C@H](Cc3ccccc3)NC(=O)[C@H](Cc3ccccc3)NC(=O)[C@H](CCC(N)=O)NC1=O)C2=O`, the Kb in assay [1] was 15.8 µM.

With `CSCC[C@@H]1NC(=O)[C@H](CC(C)C)NC(=O)[C@H]2CCCN2C(=O)[C@H](Cc2ccccc2)NC(=O)[C@H](Cc2c[nH]c3ccccc23)NC(=O)[C@H](CCC(N)=O)NC1=O`, in assay [1], the Kb was 20 µM.

Consider `CSCC[C@@H]1NC(=O)[C@H](CC(C)C)NC(=O)CNC(=O)[C@H](Cc2ccccc2)NC(=O)[C@H](Cc2c[nH]c3ccccc23)NC(=O)[C@H](CCC(N)=O)NC1=O` (cyclo(FGLMQW)), for which the Kb in assay [2] was 7.94 µM; in assay [1] it was 0.00794 µM; in assay [3] it was 2000 nM.

For the compound `CSCC[C@@H]1NC(=O)[C@H](CC(C)C)NC(=O)[C@H](Cc2ccccc2)NC(=O)[C@H](Cc2c[nH]c3ccccc23)NC(=O)[C@H](CCC(N)=O)NC1=O` (cyclo(FLMQW)), in assay [1], the Kb is 0.631 µM.
